Screening data: PubChem, Sanford-Burnham Center for Chemical Genomics
Apaf1 activ = activators of human Apaf-1 apoptosome, primary screen, biochemical, DEVD-Rh110 fluorescence, uHTS; AID 489031, 2010; Apaf-1 apoptosome caspase-3 activation; stronger effect = lower value; actives 0.31% (n = 330,000); activity change, negative = activation, % at 20 µM;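 active = activity change at or below -40% at 20 µM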
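System: Reconstituted apoptosome of Apaf-1, cytochrome c, caspase-9, procaspase-3 | Reagent: dATP, cytochrome c, and (Z-DEVD)2-Rh110 caspase-3 substrate | Times: 30 min compound preincubation and 50 min reaction, both room temperature | Detection: Caspase-3-released Rh110 fluorescence, 540 nm emission, 480 nm excitation | Measure: Caspase-3 activity via Apaf-1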
Rh110 act interf = Rh110 fluorescence interference by putative Apaf-1 activators, confirmation, artefact control for Apaf-1 activator project, biochemical, 20 µM | quenched caspase reaction, Ex480/Em540 | fluorescence interference (activity change), % at 20 µM, hits read low | shares compounds with Apaf1 activ | 980 tested, under 10 active;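 active = mean activity change at or below -40% when tested at 20 µM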
Apaf-1 act conf2 = Apaf-1 activators, single-dose retest, confirmation, biochemical, fluorescence, DEVD-Rh110, 20 µM; shares compounds with Apaf1 activ; reconstituted apoptosome caspase-3 activity; stronger effect = lower value; activity change, negative = activation, % at 20 µM; actives 5% (n = 980);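 active = mean activity change at or below -40%, meaning activation of 40% or more, at 20 µM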
Starred values were filed as active, the others as inactive; . = not tested or not shown. A selection follows.

SMILES	Apaf1 activ	Rh110 act interf	Apaf-1 act conf2
CCN1CCN(C2=C(NS(=O)(=O)c3ccccc3)C(=O)c3ccccc3C2=O)CC1	82.5	.	.
CCCCc1nc(N2CCN(C(=O)c3ccco3)CC2)c(C#N)c2c1CCCC2	41.8	.	.
CC1CCN(S(=O)(=O)c2ccc3c4c2CC(=O)N4CC(C)S3)CC1 (stereo not drawn)	94.4	.	.
CCN1/C(=C/C=C/c2sc3ccccc3[n+]2CC)Sc2ccccc21	89.8	.	.
CCC(=O)Nc1ccccc1C(=O)N1CCCC1	-43.6*	-8.2	5.2
COC(=O)c1nn(-c2ccc(OC)cc2)c(=O)cc1NN	42.2	.	.
Cc1ncc([N+](=O)[O-])n1CCN1C(=O)c2ccccc2C1=O	-143.9*	-2.9	9.2
NC1=NC(c2ccc(Cl)cc2)C(C(=O)c2ccccc2)N1 (stereo not drawn)	-470.4*	3.2	15.1
Cc1onc(-c2ccccc2Cl)c1C(=O)NCc1ccc2c(c1)cc(C)n2C	53.1	.	.
CN1C(=O)CC(Nc2cccc3cccc(N)c23)C1=O (stereo not drawn)	53.9	.	.
COc1ccc2cc(C(c3nnnn3C3CCCC3)N3CCc4ccccc4C3)c(=O)[nH]c2c1 (stereo not drawn)	72.1	.	.
C#CCOCCOCCOCCNc1nc(N2CCN(C(=O)CCCCCCCCCCNC(=O)[C@H](CCC(=O)O)n3cc(CCCCCN)nn3)CC2)nc(N2CCN(C(=O)CCCCCCCCCCNC(=O)[C@@H]([C@H](C)O)n3cc(C)nn3)CC2)n1	50.9	.	.
Cc1ccc(C(=O)N2CCCN(c3nc4cc5c(cc4cc3C#N)OCO5)CC2)cc1	67.3	.	.
COc1ccccc1-c1c(C#N)c(N)nc2c1CCc1ccccc1-2	96.3	.	.
COc1ccccc1C(CNC(=O)c1cccc(S(=O)(=O)Nc2ccc(C)cc2)c1)N(C)C (stereo not drawn)	46.1	.	.
COc1ccccc1N(/N=C1\Sc2ccccc2C1=O)C(C)=O	82.6	.	.
O=c1[nH]c(Nc2ccccn2)cc2ccccc12	91.0	.	.
Cc1cc(C)c(S(=O)(=O)/N=C2\C=C(Nc3ccc(C(=O)O)cc3)C(=O)c3ccccc32)c(C)c1	88.7	.	.
O=C(Cc1cc(=O)[nH][nH]1)N/N=C/C=C/c1ccccc1	48.5	.	.
CCOc1ccc(-c2nc(CSc3nnc(N)s3)cs2)cc1	-523.1*	5.4	11.3
COc1ccc(/C=C/C(=O)Nc2cc(C)nn2-c2nc3ccccc3[nH]2)cc1	-56.2*	11.4	14.5
CNC(=S)N(Cc1cc2ccc(OC)cc2[nH]c1=O)CC1CCCO1 (stereo not drawn)	-182.9*	4.9	15.1
CC1=NN(c2ccccc2)C(=O)/C1=C\c1ccc(Br)s1	96.0	.	.
Cc1[nH]c2ccc(CNS(=O)(=O)c3ccc(S(=O)(=O)N4CCOCC4)cc3)cc2c1C	-48.2*	13.7	16.0
Cc1cc(C)c2sc(N(CCN(C)C)C(=O)CCS(=O)(=O)c3ccccc3)nc2c1	52.5	.	.
SMILES	Apaf1 activ	Rh110 act interf	Apaf-1 act conf2
O=C(C1CCCN(S(=O)(=O)c2cnc[nH]2)C1)N1CCN(Cc2ccccc2)CC1 (stereo not drawn)	40.5	.	.
CCCCCCCCCCOC(=O)Cn1c(COc2ccccc2C)[n+](C)c2ccccc21	80.8	.	.
Cc1ccc(-n2nc3ccc(N)cc3n2)cc1	82.3	.	.
CCOc1cc(/C=C2\C(=O)N(CCC#N)N=C2C)ccc1OCC(N)=O	57.8	.	.
CN(CC(=O)Nc1ccc(Cl)c(Cl)c1)C(=O)C12CC3CC(CC(C3)C1)C2	-86.3*	-4.0	19.8
OC(CN1CCN(c2ccccc2)CC1)c1ccc2c(c1)CCN2 (stereo not drawn)	-459.9*	17.8	13.6
C#CCOCCOCCOCCNc1nc(N2CCN(C(=O)[C@H](CCCCN)n3cc(CCCC)nn3)CC2)nc(N2CCN(C(=O)[C@H](CCCCN)n3cc(CCCC)nn3)CC2)n1	49.6	.	.
c1ccc(C[C@H]2CN=C(Nc3ccccc3)N2CCCC2CCCCC2)cc1	47.2	.	.
CCN(CC)CCN(C(=O)c1ccc2c(c1)CCCC2)c1nc2cc(OC)c(OC)cc2s1	47.5	.	.
COc1cccc(N2C(=O)CC(Nc3ccc(N4CCOCC4)cc3)C2=O)c1 (stereo not drawn)	-393.1*	0.6	15.7
O=C1C(NS(=O)(=O)c2cccs2)=C(N2CCN(c3cccc(C(F)(F)F)c3)CC2)C(=O)c2ccccc21	47.5	.	.
CCOC(=O)C1CCN(C(=O)c2ccc3c(c2)NC(=O)/C(=C\c2cccc(C)c2)S3)CC1	40.0	.	.
COc1ccc(NC(=O)N2CCCC2C(=O)Nc2ccccc2)cc1 (stereo not drawn)	-41.5*	1.1	13.0
CCOc1ccc(-c2nnc(-c3ccncc3)o2)cc1	-420.8*	5.0	11.4
COc1ccc(C)cc1NC(=O)CN1C(=O)C2CC=CCC2C1=O (stereo not drawn)	-315.2*	0.7	8.7
NC(=O)C1(N2CCCCC2)CCN(C(=S)Nc2cccc(Cl)c2)CC1	-43.3*	1.5	14.3
CCCCCCSc1cc(-c2nc3cnccn3c2NCCCC)ccc1OC	46.1	.	.
CC(C)CC(=O)NC(=S)Nc1ccccc1F	-79.7*	-7.1	11.2
O=C(NCc1ccccn1)c1cccc(NS(=O)(=O)c2cccc(F)c2)c1	-43.1*	0.3	8.8
CCCCNC(=O)C(C)N(CCN(C)C)C(=O)CCCN1C(=O)NC(c2ccc([N+](=O)[O-])cc2)C(C(=O)OCc2ccccc2)=C1C (stereo not drawn)	45.3	.	.
Cc1ccc(OCC(=O)N(Cc2nnc(-c3ccccc3Cl)o2)C2CC2)cc1C	56.2	.	.
Cc1ccc(C)c(NC(=S)NCCN(C2CCCCC2)C2CCCC2)c1	-73.1*	-1.3	12.6
Cc1cc2cc(CNC(=S)Nc3ccc(OC(F)(F)F)cc3)ccc2n1C	59.1	.	.
C#CCOCCOCCOCCNc1nc(N2CCN(C(=O)[C@H]([C@@H](C)CC)n3cc([C@@H](N)Cc4ccc(O)cc4)nn3)CC2)nc(N2CCN(C(=O)[C@H](CCCCN)n3cc([C@@H](N)CO)nn3)CC2)n1	52.3	.	.
CC(C)C(=O)Nc1cccc(-c2cn3ccsc3n2)c1	67.1	.	.
SMILES	Apaf1 activ	Rh110 act interf	Apaf-1 act conf2
COc1ccc(NS(=O)(=O)c2cccc(C(=O)N3CCCCCCC3)c2)cc1	45.2	.	.
c1coc(-c2nnc(-c3ccco3)nn2)c1	84.3	.	.
O[C@@H](c1cc(C(F)(F)F)nc2c(C(F)(F)F)cccc12)[C@H]1CCCCN1	51.9	.	.
COc1ccc(OC)c(Nc2cc3ccccc3c(=O)[nH]2)c1	96.8	.	.
Cc1cc(N2CCCCC2)nc(N2CCOCC2)n1	-56.7*	5.9	10.4
CN(C)c1ccnc2c[cH-]cc12.[Fe].c1ccc(-[c-]2[c-](-c3ccccc3)[c-](-c3ccccc3)[c-](-c3ccccc3)[c-]2-c2ccccc2)cc1 (stereo not drawn)	47.2	.	.
CCOC(=O)C1CCN(C2=C(NS(=O)(=O)c3ccc(Br)cc3)C(=O)c3ccccc3C2=O)CC1	68.0	.	.
C[C@]12C=CC(=O)C=C1CC[C@@H]1C2=CC[C@]2(C)[C@@H](C(=O)CN3CCN(c4cc(N5CCCC5)nc(N5CCCC5)n4)CC3)CC[C@@H]12	86.7	.	.
